Source: article PMC4101349 (Translational Oncology, 2014)

How the values were obtained:
[1] = Complete blood profile in treated mice; format: in vivo, BALB/c nude mice; settings: 10th day
Procedure, shortened: (§1)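 Male BALB/c nude mice, six weeks old, received vehicle, test compound, PI3K inhibitor, or both. The test compound was given at 5 mg/kg i.v. on days 0, 2, 4, 6 and 8; the inhibitor at 40 mg/kg i.p. daily. Vehicle was 0.9% saline with 8% DMSO, 6% Tween-80 and 16% cremophor. Hematological and serum biochemical parameters were measured 1 day after the last i.v. injection.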

[2] = system: PC9 cells; experiment: Alamar Blue cytotoxicity assay, PC9; format: cell-based; settings: Homo sapiens, PC-9, 72 h, read-out: IC50 (50% inhibition of cell growth)
Procedure, shortened: (§2)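 Cells were seeded at 3000 per well and incubated overnight at 37°C. They were then exposed for 72 h to a range of test compound concentrations, alone or combined with a PI3K inhibitor. Alamar Blue was added for 6 h and absorbance read at 570 and 600 nm. IC50 was derived by the median-effect principle, as mean ± SD of three independent experiments. A549 was kept in DMEM; other lines in RPMI 1640 with 10% FBS, at 37°C and 5% CO2.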

[3] = system: H460 cells; experiment: H460 xenograft: histopathology of tumor; format: in vivo, BALB/c nude mice; settings: H460-xenografted mice; 29th day; histopathologic examination
Procedure, shortened: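 Nude mice were inoculated s.c. in the flank with H460 cells (approximately 3 × 10^6 to 5 × 10^6 in 100 μl PBS). Dosing began at about 100 mm3: test compound 5 mg/kg i.v. every other day ×5, PI3K inhibitor 40 mg/kg i.p. daily, or both. Tumors were taken 24 h after the final treatment for cleaved caspase-3 immunohistochemistry. Lungs were taken 29 days after transplantation for H&E histology.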

[4] = Blood enzymes / biochemical parameters in treated mice; format: in vivo; settings: 10th day; BALB/c nude mice; mean ± SD
Procedure, shortened: as §1

[5] = system: PC9/gef B4 cells; experiment: Mouse xenograft model, PC9/gef B4; format: in vivo, BALB/c nude mice; settings: PC9/gef B4-xenografted mice; LY294002 40 mg/kg i.p. daily
Procedure, shortened: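 PC9/gef B4 cells were implanted s.c. in the flank of male BALB/c nude mice, six weeks old. At about 70 mm3, mice were randomized into four groups: vehicle, test compound 5 mg/kg i.v. every other day ×5, PI3K inhibitor by daily i.p. injection, or the combination. Vehicle was saline with 8% DMSO, 6% Tween-80 and 16% cremophor. Caliper tumor volume was calculated as (length × width²)/2.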

[6] = system: A549 cells; experiment: Alamar Blue cytotoxicity assay, A549; format: cell-based; settings: Homo sapiens, A549, 72 h, read-out: IC50 (50% inhibition of cell growth)
Procedure, shortened: as §2

[7] = system: H460, A549, PC9, or PC9/gef B4 cells; experiment: Mouse xenograft models, suppression of tumor growth; format: in vivo, BALB/c nude mice; settings: H460, A549, PC9, PC9/gef B4 xenografts; BO-1509 5 mg/kg i.v. every other day times five; LY294002 40 mg/kg i.p. daily
[8] = system: DNA repair proteins (Mre11, Nbs1, pNbs1, Rad50, Rad51, FANCD2); experiment: Western blot of DNA repair proteins in lung cancer cells; format: cell-based, human; settings: LY294002 40 μM with 20 μM BO-1509, 24 hours; H460, A549, PC9, PC9/gef B4
Procedure, shortened: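 H460, A549, PC9 and PC9/gef B4 cells were treated for 24 h with 10-80 μM test compound. Alternatively, they received 20 μM test compound and/or 40 μM PI3K inhibitor for 24 h. Lysates in electrophoresis sample buffer were run on SDS-PAGE and transferred to PVDF. Membranes took primary antibodies overnight at 4°C and HRP secondary antibody for 1 h at room temperature. Detection was by chemiluminescence, with β-actin as loading control.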

[9] = system: H460 cells; experiment: Alamar Blue cytotoxicity assay, H460; format: cell-based; settings: Homo sapiens, NCI-H460, 72 h, read-out: IC50 (50% inhibition of cell growth)
Procedure, shortened: as §2

[10] = system: PC9/gef B4 cells; experiment: Alamar Blue cytotoxicity assay, PC9/gef B4; format: cell-based; settings: Homo sapiens, 72 h, read-out: IC50 (50% inhibition of cell growth)
Procedure, shortened: as §2

- Basophils ([1]; BALB/c nude mice, mean ± SD): 0.07 ± 0.00 10^3/μl
- Eosinophils ([1]; BALB/c nude mice, mean ± SD): 0.06 ± 0.01 10^3/μl
- Hematocrit ([1]; BALB/c nude mice, mean ± SD): 54.1 ± 0.70%
- Hemoglobin ([1]; BALB/c nude mice, mean ± SD): 16.25 ± 0.10 g/dL
- Lymphocytes ([1]; BALB/c nude mice, mean ± SD): 0.81 ± 0.10 10^3/μl
- Mean cell hemoglobin ([1]; BALB/c nude mice, mean ± SD): 15.40 ± 0.09 pg
- Mean cell volume ([1]; BALB/c nude mice, mean ± SD): 51.5 ± 0.30 fL
- Mean corpuscular hemoglobin concentration ([1]; BALB/c nude mice, mean ± SD): 29.90 ± 0.30 g/dL
- Monocytes ([1]; BALB/c nude mice, mean ± SD): 0.15 ± 0.05 10^3/μl
- Neutrophils ([1]; BALB/c nude mice, mean ± SD): 1.27 ± 0.10 10^3/μl
- Platelets ([1]; BALB/c nude mice, mean ± SD): 783 ± 86 10^3/μl
- RBC distribution width ([1]; BALB/c nude mice, mean ± SD): 20.90 ± 1.00%
- RBCs ([1]; BALB/c nude mice, mean ± SD): 10.53 ± 0.10 10^6/μl
- WBCs ([1]; BALB/c nude mice, mean ± SD): 2.37 ± 0.20 10^3/μl
- decrease of RBC count and hemoglobin concentration ([1]; treated mice versus control): minimal changes
- Alanine aminotransferase [4]: 31.6 ± 2.5 U/l
- Blood urea nitrogen [4]: 25.0 ± 5.8 mg/dL
- Glucose (GLU-P) [4]: 172 ± 23 mg/dL
- LDH [4]: 463 ± 117 U/l
SMILES: O=c1cc(N2CCOCC2)oc2c(-c3ccccc3)cccc12 [LY294002, 2-(4-morpholinyl)-8-phenyl-4H-1-benzopyran-4-one]
- IC50 [2]: 56.9 ± 1.1 µM
- metastasis in the lungs [3]: 80%
- AST [4]: 75.6 ± 17.8 U/l
- suppression of the tumor burden [5]: ~40%
- IC50 [6]: 28.4 ± 4.3 µM
- suppression of the tumor burden [7]: limited
- BO-1509-induced increase in pNbs1 and Rad51 [8]: suppressed
- IC50 [9]: 111 ± 15.1 µM
- IC50 [10]: 31.3 ± 3.8 µM
